Experimental data from different studies.
Compare with care: the assays were run in different laboratories.
Observed: metabolic stability

NCCc1c[nH]c2ccc(O)cc12  hepatocyte CLint (human, hepatocytes; 5 µM): 38.6 µL/min/10⁶ cells
Cc1ncc2n1-c1ccc(Cl)cc1C(c1ccccc1F)=NC2  microsomal CLint (human, liver microsomes; 1 µM): > 250 µL/min/mg
C[C@H](C(=O)N[C@H]1COc2ccccc2[C@@H]1S(C)(=O)=O)c1ccc(F)cc1  microsomal CLint (human, liver microsomes; 1 µM, 1 h): 3 µL/min/mg
COC(=O)N[C@H](C(=O)NN(CC[C@@]1(Cc2ccccc2)C(=O)N([C@H]2c3ccccc3C[C@H]2O)C[C@@H]1O)Cc1ccc(Br)cc1)C(C)(C)C  microsomal CLint (human, liver microsomes; 1 µM, pH 7.35): > 300 µL/min/mg
Cc1ccc(F)c2cc(C(=O)N[C@@H]3CCC[C@H](N4CC[C@H](N(C)S(C)(=O)=O)C4)C3)[nH]c12  scaled CLint (human, hepatocytes; 0.5 µM, 2 h): 51 mL/min/kg
CCCCCn1nc(C(=O)Nc2cccc3ccccc23)c2ccccc21  microsomal CLint (male human, liver microsomes; 1 µM, pH 7.4): 410 µL/min/mg
CN1CCN(Cc2ccc(NC(=O)c3cncc(C#Cc4cnc(N)c5ncccc45)c3)cc2C(F)(F)F)CC1  microsomal CLint (human, liver microsomes): 3.6 µL/min/mg
C#Cc1ccc2c(c1)C(c1ccccn1)=NCc1c(-c3cnco3)ncn1-2  microsomal CLint (human, liver microsomes): 0.046 µL/min/mg
CN(C)CCc1c[nH]c2ccccc12  hepatocyte CLint (human, hepatocytes; 0.6 µM): 19.4 µL/min/10⁶ cells
Cc1cc(C)nc(Nc2ncc(C(=O)NCCc3c(C)[nH]c4ccccc34)cn2)c1  microsomal CLint (human, liver microsomes; 1 µM): 25 µL/min/mg
Cc1nonc1Cn1nnc2c(N3CC[C@H](O)C3)nc(C(C)(C)C)nc21  hepatocyte CLint (human, hepatocytes): 8.1 µL/min/10⁶ cells
CCCCCn1cc(C(=O)Nc2cccc3ccccc23)c2ccccc21  microsomal CLint (male human, liver microsomes; 1 µM, pH 7.4): 300 µL/min/mg
C[C@H]1CN(Cc2ccc(C(F)(F)F)cc2N2CCOCC2)CCN1C(=O)n1ccc(S(=O)(=O)N(C)C)n1  microsomal CLint (human, liver microsomes): 480 µL/min/mg
Cc1nc2c(=O)n(C)c(=O)nc-2n(C)n1  microsomal CLint (human, liver microsomes): < 7.4 µL/min/mg
Cc1nc([C@@](C)(CC2CC2)NC(=O)c2cc(OCC(F)(F)F)c(C3CC3)cn2)no1  hepatocyte CLint (human, hepatocytes): 17 µL/min/10⁶ cells
